Our source for the IC50 values is ChEMBL document CHEMBL5356938, “Enhancing allosteric inhibition of dihydrodipicolinate synthase through the design and synthesis of novel dimeric compounds” (RSC Med Chem, 2023).

Assay [1] addresses T1, 4-hydroxy-tetrahydrodipicolinate synthase 2, chloroplastic (Arabidopsis thaliana, UniProt Q9FVC8).
T1 sequence (Q9FVC8 whole entry): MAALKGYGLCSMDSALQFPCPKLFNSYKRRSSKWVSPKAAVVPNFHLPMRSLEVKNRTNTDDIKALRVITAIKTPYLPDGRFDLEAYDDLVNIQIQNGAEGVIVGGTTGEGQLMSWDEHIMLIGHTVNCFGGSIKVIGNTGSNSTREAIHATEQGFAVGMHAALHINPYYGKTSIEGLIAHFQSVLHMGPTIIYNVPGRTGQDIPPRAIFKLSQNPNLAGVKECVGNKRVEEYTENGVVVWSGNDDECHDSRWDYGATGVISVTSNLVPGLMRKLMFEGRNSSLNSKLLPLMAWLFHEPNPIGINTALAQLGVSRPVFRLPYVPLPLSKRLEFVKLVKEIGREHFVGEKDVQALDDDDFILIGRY
The experiment in a line: Inhibition of Arabidopsis thaliana DHDPS2. A digest of the protocol: (§1)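 Coupled DHDPS–DHDPR assay with final 250 mM HEPES pH 8.0, 0.2 mM NADPH, 1 mM pyruvate, 0.125 mM ASA, 0.0009 mM E. coli DHDPR, 0.00008 mM DHDPS, 0.05% Tween 20 and varied inhibitor. Enzymes, pyruvate, buffer and NADPH were held at 30 °C for 12 min, then ASA was added. NADPH oxidation was followed at 340 nm and 30 °C. Initial rates came from the linear A340 slope, run in triplicate, and were used for IC50.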

Assay [2] addresses T2, 4-hydroxy-tetrahydrodipicolinate synthase 1, chloroplastic (Arabidopsis thaliana, UniProt Q9LZX6).
T2 sequence (Q9LZX6 whole entry): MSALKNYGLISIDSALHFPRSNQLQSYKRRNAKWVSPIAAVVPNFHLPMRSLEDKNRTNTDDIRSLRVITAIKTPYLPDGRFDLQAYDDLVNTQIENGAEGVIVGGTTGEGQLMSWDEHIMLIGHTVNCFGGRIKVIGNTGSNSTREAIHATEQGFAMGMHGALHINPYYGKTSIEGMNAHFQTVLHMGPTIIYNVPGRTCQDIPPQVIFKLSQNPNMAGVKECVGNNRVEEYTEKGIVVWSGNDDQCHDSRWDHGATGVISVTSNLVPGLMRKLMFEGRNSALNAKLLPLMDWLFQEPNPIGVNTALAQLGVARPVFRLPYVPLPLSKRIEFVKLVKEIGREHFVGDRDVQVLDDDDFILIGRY
Description: Inhibition of Arabidopsis thaliana DHDPS1. A digest of the protocol: as §1

Assay [3] in a line: Inhibition of Escherichia coli DHDPS using ASA as substrate assessed as NADPH oxidation to NADP+ preincubated with compound for 12 mins in the presence of NADPH followed by substrate addition by UV/Vis spectrophotometric analysis. An outline of the steps: as §1

In the case of `COc1ccc(/C=C2\SC(=O)N(CC(=O)O)C2=O)cc1`, the IC50 – broadly, the concentration that gives 50% inhibition – stood at 66 µM in assay [1], 66.2 µM in assay [2] and 47 µM in assay [3]. Take `CCOC(=O)C(Br)CCC(Br)C(=O)OCC` (stereo unspecified): the IC50 in assay [3] was found to be 77.4 µM. Still for that read-out and setting: to `COc1ccc(/C=C2\SC(=O)N(C(CCCC(C(=O)O)N3C(=O)S/C(=C\c4ccc(OC)cc4)C3=O)C(=O)O)C2=O)cc1` (stereo unspecified) belongs 40.6 µM; to `COc1ccc(/C=C2\SC(=O)N([C@H](CC[C@@H](C(=O)O)N3C(=O)S/C(=C\c4ccc(OC)cc4)C3=O)C(=O)O)C2=O)cc1`, 42 µM. Consider `COc1ccc(/C=C2\SC(=O)N([C@H](C[C@@H](C(=O)O)N3C(=O)S/C(=C\c4ccc(OC)cc4)C3=O)C(=O)O)C2=O)cc1`, for which the IC50 in assay [1] was determined as 33.9 µM; in assay [2], 35.6 µM; in assay [3], 9.95 µM. Consider `COc1ccc(/C=C2\SC(=O)N([C@@H](CC[C@@H](C(=O)O)N3C(=O)S/C(=C\c4ccc(OC)cc4)C3=O)C(=O)O)C2=O)cc1` (racemic), for which, in assay [3], the IC50 was 19.7 µM. The same measure, in the same setting: to `COc1ccc(/C=C2\SC(=O)N([C@H](C[C@H](C(=O)O)N3C(=O)S/C(=C\c4ccc(OC)cc4)C3=O)C(=O)O)C2=O)cc1` (racemic) belongs 30.4 µM.
